Inhibition of growth data for one molecule are collected here from ChEMBL document CHEMBL3046951, “Volatile constituents from the leaves of Callicarpa japonica Thunb. and their antibacterial activities” (2004).

Common to all, as to format: functional
The test system of assay [1] is Salmonella typhimurium. Put plainly: Antimicrobial activity against Salmonella enterica subsp. enterica serovar Typhimurium ATCC 14028 assessed as growth inhibition rate at 215.04 mg/l after 72 hr by spectrophotometry. The conditions noted are these: ATCC 14028, 72 h, read-out: GI. The procedure, abridged: (§1)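 Salmonella Typhimurium ATCC 14028 grown in nutrient broth at 30 °C, precultured 24 h, then subcultured 1:100 for 18 h before testing. Single volatile compounds (>95% pure) were added. OD was read every 24 h over 72 h in a Bioscreen C, with 10% Tween 80 as the comparison control.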

The test system of assay [2] is Salmonella typhimurium. Put plainly: Antimicrobial activity against Salmonella enterica subsp. enterica serovar Typhimurium ATCC 14028 assessed as growth inhibition rate at 6.12 mg/l after 72 hr by spectrophotometry. The settings on record: ATCC 14028, 72 h, read-out: GI.
The subject of assay [3] is Staphylococcus aureus. Nature of the assay: Antimicrobial activity against Staphylococcus aureus ATCC 25923 assessed as growth inhibition rate at 43 mg/l after 72 hr by spectrophotometry. The conditions noted are these: ATCC 25923, 72 h, read-out: GI.
The subject of assay [4] is Bacillus cereus. Nature of the assay: Antimicrobial activity against Bacillus cereus ATCC 11778 assessed as growth inhibition rate at 43 mg/l after 72 hr by spectrophotometry. The conditions noted are these: ATCC 11778, 72 h, read-out: GI. The method, boiled down:
(§2)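 Pure volatile compounds (purity >95%; one at 90%) were tested against B. cereus ATCC 11778. The strain was grown at 30 °C in nutrient broth for 24 h, then subcultured for 18 h. Optical density was read in a Bioscreen C every 24 h for 72 h, with 10% Tween 80 as the control.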

The test system of assay [5] is Bacillus cereus. Nature of the assay: Antimicrobial activity against Bacillus cereus ATCC 11778 assessed as growth inhibition rate at 21.52 mg/l after 72 hr by spectrophotometry. The settings on record: ATCC 11778, 72 h, read-out: GI. The method, boiled down:
as §2

Assay [6] relates to Salmonella typhimurium. Put plainly: Antimicrobial activity against Salmonella enterica subsp. enterica serovar Typhimurium ATCC 14028 assessed as growth inhibition rate at 247 mg/l after 72 hr by spectrophotometry. The conditions noted are these: ATCC 14028, 72 h, read-out: GI. The procedure, abridged:
as §1

For assay [7], the system named is Staphylococcus aureus. Put plainly: Antimicrobial activity against Staphylococcus aureus ATCC 25923 assessed as growth inhibition rate at 21.52 mg/l after 72 hr by spectrophotometry. The settings on record: ATCC 25923, 72 h, read-out: GI.
Assay [8] deals with Vibrio parahaemolyticus. Put plainly: Antimicrobial activity against Vibrio parahaemolyticus ATCC 33844 assessed as growth inhibition rate at 21.52 mg/l after 72 hr by spectrophotometry. The settings on record: ATCC 33844, 72 h, read-out: GI.
Assay [9] concerns Listeria monocytogenes. Nature of the assay: Antimicrobial activity against Listeria monocytogenes ATCC 19111 assessed as growth inhibition rate at 43 mg/l after 72 hr by spectrophotometry. The conditions noted are these: ATCC 19111, 72 h, read-out: GI. The method, boiled down:
(§3)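 L. monocytogenes was grown at 30 °C in tryptic soy broth, subcultured for 18 h, and exposed to pure volatile compounds (>95% purity). Growth was followed by Bioscreen C optical density every 24 h for 72 h against a 10% Tween 80 control.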

The test system of assay [10] is Listeria monocytogenes. Nature of the assay: Antimicrobial activity against Listeria monocytogenes ATCC 19111 assessed as growth inhibition rate at 21.52 mg/l after 72 hr by spectrophotometry. The conditions noted are these: ATCC 19111, 72 h, read-out: GI. The procedure, abridged: as §3
The test system of assay [11] is Listeria monocytogenes. Nature of the assay: Antimicrobial activity against Listeria monocytogenes ATCC 19111 assessed as growth inhibition rate at 6.12 mg/l after 72 hr by spectrophotometry. The conditions noted are these: ATCC 19111, 72 h, read-out: GI. The procedure, abridged: as §3

Regarding `CCC/C=C/C=O`, the inhibition of growth at 215.04 µg/mL in assay [1] was 99.4%. The inhibition of growth at 6.12 µg/mL was determined as 47.1% in assay [2] and 31% in assay [11]. Also, the figures for the inhibition of growth at 43 µg/mL in [3], in [4] and in assay [9] were 44.3%, 91.8% and 45.3%, respectively. Further, the inhibition of growth at 21.52 µg/mL in assay [5] amounted to 91.3%; in assay [7], 28.7%; in [8] it was 99.6%; in assay [10] it was 32%. Besides, the inhibition of growth at 247 µg/mL in assay [6] stood at 98.7%.
